As usually defined, the IC50 is the concentration that inhibits the measured activity by half.

The target in the first assay is T1, Squalene synthase (Rattus norvegicus, UniProt Q02769).
T1 sequence (Q02769 whole entry): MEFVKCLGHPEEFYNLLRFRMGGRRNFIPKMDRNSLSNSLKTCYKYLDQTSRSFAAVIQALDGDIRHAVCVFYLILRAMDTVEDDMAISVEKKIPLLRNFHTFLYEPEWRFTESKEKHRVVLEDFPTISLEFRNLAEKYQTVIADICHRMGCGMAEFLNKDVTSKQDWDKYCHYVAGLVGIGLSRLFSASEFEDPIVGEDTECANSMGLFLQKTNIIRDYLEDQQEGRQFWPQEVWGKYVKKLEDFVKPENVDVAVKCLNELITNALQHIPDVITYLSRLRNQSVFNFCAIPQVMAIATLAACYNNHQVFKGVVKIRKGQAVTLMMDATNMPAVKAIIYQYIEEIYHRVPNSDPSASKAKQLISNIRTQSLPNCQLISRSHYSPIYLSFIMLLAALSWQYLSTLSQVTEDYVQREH
The experiment in a line: Inhibitory activity against squalene synthetase in rat liver microsomes. Also noted: species or system Microsome. In a few lines: (§1)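 Rat liver microsomes (about 1 mg/mL protein) were prepared in pH 7.4 phosphate buffer with EDTA and stored at -80 °C. Samples were preincubated at 37 °C under nitrogen for 5 min. Final NADPH was 1.2 mM and MgCl2 5 mM. Tritiated farnesyl pyrophosphate started a 10-min reaction at 37 °C under nitrogen. Products were counted by liquid scintillation. Reactions ran in duplicate at several concentrations across at least four independent assays. IC50 was derived by linear regression of the pooled data.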
For orientation: Liver microsomes are vesicles of endoplasmic reticulum, rich in cytochrome P450 enzymes.
Turning to `CC(C)CCCC(C)CCCC(C)CCNCc1cccnc1` (stereo not given), half-maximal inhibition (IC50) required 7 µM.
In turn, `CC(C)=CCC/C(C)=C/CC/C(C)=C/CNCC(C)CC/C=C(\C)CCC=C(C)C` (stereo not given) registered an IC50 of 1 µM.
In turn, `CC(C)=CCC/C(C)=C/CC/C(C)=C/CNCc1cccnc1` gave an IC50 of 0.05 µM.
Turning to `CC(C)=CCC/C(C)=C/CNCc1cccnc1`, inhibition was half-maximal at 23 µM (IC50).
On to `CC(C)=CCC/C(C)=C/CC/C(C)=C/CNCc1ccccc1`, for which half-maximal inhibition (IC50) required 0.1 µM.
The compound `CC(C)=CCC/C(C)=C/CC/C(C)=C/CNCc1ccncc1` had an IC50 of 0.1 µM.
On the same count and under the same terms, then `CCN(C/C=C(\C)CC/C=C(\C)CCC=C(C)C)Cc1cccnc1`, with 4.9 µM.
`CCN(C/C=C(\C)CC/C=C(\C)CCC=C(C)C)C/C=C(\C)CC/C=C(\C)CCC=C(C)C` displayed an IC50 of 182 µM.
As for `CC(C)=CCC/C(C)=C/CC/C(C)=C/COCc1cccnc1`, the IC50 was determined as 33 µM.
On the same count and under the same terms, then `CCNC/C=C(\C)CC/C=C(\C)CCC=C(C)C`, with 0.6 µM; and `CC(C)=CCC/C(C)=C/CC/C(C)=C/COC/C=C(\C)CC/C=C(\C)CCC=C(C)C`, with 828 µM; and `CC(C)=CCC/C(C)=C/CCC(C)CNCc1cccnc1` (stereo not given), with 23 µM.
Still for that read-out and setting: as for `CC(C)=CCC/C(C)=C/CC/C(C)=C/CNC/C=C(\C)CC/C=C(\C)CCC=C(C)C`, the figure is 48 µM.

Another assay has as its target T1, Squalene synthase. Kind of assay: Tested for inhibitory activity against squalene synthetase in the presence of inorganic pyrophosphate (PPi). In a few lines:
as §1
With `CC(C)=CCC/C(C)=C/CC/C(C)=C/CNCc1cccnc1`, the IC50 was found to be 0.004 µM.
Regarding `CC(C)=CCC/C(C)=C/CC/C(C)=C/CNCc1ccccc1`, the IC50 stood at 0.01 µM.

The values above are taken from ChEMBL document CHEMBL1126696, “N-(arylalkyl)farnesylamines: new potent squalene synthetase inhibitors” (J Med Chem, 1993).
